From ChEMBL document CHEMBL3352396, “Zwitterionic pyrimidinium adducts as antioxidants with therapeutic potential as nitric oxide scavenger” (Eur J Med Chem, 2014)

How the values were obtained:
[1] = Nitric oxide scavenging activity by naphthylethylenediamine dihydrochloride based Griesse-Ilosavay method
Outline: (§1)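 Modified Griess-Ilosavay assay. Test sample in DMSO was mixed with potassium phosphate buffer (10 mM, pH 7.4) and sodium nitroprusside (10 mM stock), then incubated at 25 °C for 150 min to form nitrite. Sulphanilic acid reagent (0.33%) and N-(1-naphthyl)ethylenediamine dihydrochloride (0.1% w/v) were added, and the mixture stood 1–2 min. Absorbance was read at 546 nm against a blank. Ascorbic acid was the positive control and DMSO the blank. IC50 was obtained by […].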

[2] = Nitric oxide scavenging activity by naphthylethylenediamine dihydrochloride based Griesse-Ilosavay method relative to ascorbic acid; outline: as §1

SMILES | IC50 [1] [µM] | Ratio IC50 [2]
O=c1[nH]c(O)c(C(c2ccc3ccccc3c2)c2c(O)[nH]c(=O)[nH]c2=O)c(=O)[nH]1 | 308 | –
Cn1c(O)c(C(c2cccc(Br)c2)c2c(O)n(C)c(=O)n(C)c2=O)c(=O)n(C)c1=O | 70.1 | –
Cn1c(O)c(C(c2ccc(C=O)cc2)c2c(O)n(C)c(=O)n(C)c2=O)c(=O)n(C)c1=O | 113 | –
Cn1c(O)c(C(c2ccc(Cl)cc2)c2c(O)n(C)c(=O)n(C)c2=O)c(=O)n(C)c1=O | 75 | –
Cn1c(O)c(C(C2=C(O)CC(C)(C)CC2=O)c2ccccc2)c(=O)n(C)c1=O (centres undefined) | 290 | –
COc1ccc(C(c2c(O)[nH]c(=O)[nH]c2=O)c2c(O)[nH]c(=O)[nH]c2=O)cc1 | 206 | –
Cc1ccc(C(c2c(O)n(C)c(=O)n(C)c2=O)c2c(O)n(C)c(=O)n(C)c2=O)cc1 | 230 | –
Cn1c(O)c(C(c2ccc([N+](=O)[O-])cc2)c2c(O)n(C)c(=O)n(C)c2=O)c(=O)n(C)c1=O | 69 | –
Cn1c(O)c(C(C2=C(O)CC(C)(C)CC2=O)c2ccc([N+](=O)[O-])cc2)c(=O)n(C)c1=O (centres undefined) | 466 | –
COc1ccc(C(c2c(O)n(C)c(=O)n(C)c2=O)c2c(O)n(C)c(=O)n(C)c2=O)cc1 | 234 | –
O=c1[nH]c(O)c(C(c2ccc(Cl)cc2)c2c(O)[nH]c(=O)[nH]c2=O)c(=O)[nH]1 | 304 | –
Cc1ccc(C(C2=C(O)CC(C)(C)CC2=O)c2c(O)[nH]c(=O)[nH]c2=O)cc1 (centres undefined) | 432 | –
O=Cc1ccc(C(c2c(O)[nH]c(=O)[nH]c2=O)c2c(O)[nH]c(=O)[nH]c2=O)cc1 | 330 | –
Cn1c(O)c(C(C2=C(O)CC(C)(C)CC2=O)c2ccc(Cl)cc2Cl)c(=O)n(C)c1=O (centres undefined) | 175 | 500
Cn1c(O)c(C(c2ccc(O)cc2)c2c(O)n(C)c(=O)n(C)c2=O)c(=O)n(C)c1=O | 310 | –
CC1(C)CC(=O)C(C(C2=C(O)CC(C)(C)CC2=O)c2ccc([N+](=O)[O-])cc2)=C(O)C1 | 281 | –
Cn1c(O)c(C(C2=C(O)CC(C)(C)CC2=O)c2ccc(C=O)cc2)c(=O)n(C)c1=O (centres undefined) | 380 | –
O=C1O[C@H]([C@@H](O)CO)C(O)=C1O [ASCORBIC ACID] | 618 | –
CC1(C)CC(=O)C(C(c2ccc(C=O)cc2)c2c(O)[nH]c(=O)[nH]c2=O)=C(O)C1 (centres undefined) | 439 | –
Cn1c(O)c(C(c2ccc3ccccc3c2)c2c(O)n(C)c(=O)n(C)c2=O)c(=O)n(C)c1=O | 79.1 | –
CC1(C)CC(=O)C(C(c2ccccc2)c2c(O)[nH]c(=O)[nH]c2=O)=C(O)C1 (centres undefined) | 361 | –
Cc1cccc(C(c2c(O)n(C)c(=O)n(C)c2=O)c2c(O)n(C)c(=O)n(C)c2=O)c1 | 174 | –
Cc1ccc(C(c2c(O)[nH]c(=O)[nH]c2=O)c2c(O)[nH]c(=O)[nH]c2=O)cc1 | 377 | –
